Screening results from PubChem BioAssay.
FLuc inh counter: counter-screen for luciferase assay inhibitors: firefly luciferase inhibition; inhibition, % at 10 µM; ATPLite firefly luciferase biochemical luminescence, 10 min; hit rate 1.5% among 200,000; P08659;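 active = inhibition above about 50% when tested at 10 µM, limit read from the data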
Target sequence (P08659 whole entry, looked up): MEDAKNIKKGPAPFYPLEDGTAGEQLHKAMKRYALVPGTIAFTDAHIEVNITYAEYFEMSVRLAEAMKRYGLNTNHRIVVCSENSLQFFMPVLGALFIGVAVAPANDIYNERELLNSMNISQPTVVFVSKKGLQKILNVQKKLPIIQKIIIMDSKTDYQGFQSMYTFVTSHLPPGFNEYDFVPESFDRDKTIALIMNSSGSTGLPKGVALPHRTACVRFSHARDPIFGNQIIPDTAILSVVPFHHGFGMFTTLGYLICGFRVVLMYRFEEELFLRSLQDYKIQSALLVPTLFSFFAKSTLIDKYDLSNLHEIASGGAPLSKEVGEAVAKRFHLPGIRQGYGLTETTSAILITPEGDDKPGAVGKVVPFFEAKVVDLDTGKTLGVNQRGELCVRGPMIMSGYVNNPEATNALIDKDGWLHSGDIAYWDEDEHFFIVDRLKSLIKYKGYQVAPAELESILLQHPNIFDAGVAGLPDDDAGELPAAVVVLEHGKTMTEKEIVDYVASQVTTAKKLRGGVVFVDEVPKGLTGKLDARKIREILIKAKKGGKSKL
FLuc act counter: affects firefly luciferase, flagging false hits in luciferase stimulation screens; 200,000 tested, under 10 active; activation factor at 10 µM; AID 1027; ATPlite luciferase biochemical, luminescence, 10 min; 0 = ATP-free wells, 1 = DMSO control;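 active = luciferase activation factor, scaled between plate controls, of at least 2 with compound at 10 µM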
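System: Luciferase/luciferin detection reagent, cell-free biochemical luciferase assay | Medium: PBS buffer for ATP | Dosing: Test compounds dosed from 2 mM stocks in 100% DMSO | Timing: 10 min at ambient temperature | Signal: Luminescence measurement of luciferase light output | Evaluation: Luciferase activation, seen as luminescence increase over controls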
iPSC survival up: increases survival of single human iPS cells; hiPSC single-cell survival, ATPlite luminescence; 100% = ROCK inhibitor wells, 0% = DMSO; survival enhancement, % at 20 µM; hit rate 0.044% among 360,000; in the data active = survival enhancement above about 18%;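 also: cells exposed to compounds for 16 hours before the ATP read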
PPC-1+TRAIL kill: compounds killing PPC-1 cancer cells with TRAIL present (potentiator screen, no TRAIL-free arm). PPC-1 cells + TRAIL, ATPLite viability luminescence. cell killing (% activity), % at 4 µM or 5 µM. hit rate 0.41% among 220,000;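 active = cell killing above 50% in the first pass at 4 µM, then a duplicate retest at 5 µM averaging 50% or more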;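 also: plate controls were cells with TRAIL plus DMSO for no effect and medium-only wells lacking cells for full effect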
beta cell repl: MIN6 beta-cell proliferation induction | MIN6 cells proliferation, ATPlite luminescence, 48 h; cells starved in 0.2% serum; 100% = growth in 10% serum | proliferation, % at 10 µM | hit rate 0.29% among 330,000 | AID 2380;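 active = compounds whose signal lies at least 3.5 SD above the mean of all wells on their plate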;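 also: 0% = DMSO-treated cells in low-serum medium and 100% = 10% serum control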
TRAIL sens C8: sensitizes caspase-8 expressing cells to TRAIL; NB7+C8 cells + TRAIL, ATPlite viability luminescence; inhibition (viability loss, TRAIL sensitization), % at 10 µM; hit rate 1% among 360,000; AID 624354;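 active = compounds causing at least 50% loss of cell viability in the single-dose screen, relative to plate controls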
PPC1 cytotox: PPC-1 cell cytotoxicity; PPC-1 viability, ATPlite luminescence, overnight; hit rate 50% among 1,200; cytotoxicity, % at 5 µM; shares compounds with PPC-1+TRAIL kill;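 active = reconfirmed compounds whose average cytotoxicity reaches 50% or more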;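 also: 0% = DMSO-treated cells and 100% = wells holding medium but no cells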
Active calls of the source: *; · = not tested or not shown. In the library only some 1.8% were active in any assay of this set; here they are far more common.

SMILES	FLuc inh counter	FLuc act counter	iPSC survival up	PPC-1+TRAIL kill	beta cell repl	TRAIL sens C8	PPC1 cytotox
CSc1ccccc1NC(=O)COC(=O)CCc1ccccc1	·	·	0	·	-1	-6	·
Cc1ccc2nc(NC(=O)c3ccc(Cl)s3)sc2c1	35	0.6	-3	9	-3	42	10
O=C(Nc1nc2ccc([N+](=O)[O-])cc2s1)c1ccco1	40	0.6	·	26	-6	·	34
O=C(N/N=C/c1cccc(C(F)(F)F)c1)c1ccc(O)cc1	16	0.8	-2	30	-3	11	·
COCc1nnc(NC(=O)c2sc3ccccc3c2Cl)s1	63*	0.4	2	24	-4	26	27
C=C(Br)CN1[C@@H](Cc2ccccc2)[C@H](O)[C@@]23C=C[C@@H](C[C@@H]2S1(=O)=O)O3	·	·	-1	·	-1	-10	·
Cc1nc(-c2coc3cc(OCC(=O)O)ccc3c2=O)cs1	78*	0.2	-3	45	-5	50*	46
c1ccc(CSCc2cn3ccccc3n2)cc1	3	1	-1	-4	0	3	-6
O=C(/C=C/Nc1cccc(O)c1)c1ccccc1	95*	0.1	-4	74*	-3	67*	72*
O=C(Nc1cnc2ccccn2c1=O)c1ccc(Cl)cc1Cl	75*	0.3	-2	37	-3	62*	48
O=C(Nc1ccc2c(c1)OCO2)Nc1ccc2c(c1)OCO2	40	0.6	-4	25	-5	23	13
Cc1cccc(NC(=O)c2ccc(OCc3c(C)noc3C)cc2)n1	·	·	0	·	3	4	·
c1ccc(N2CC3CCc4ccccc4C3=N2)cc1 (centres undefined)	·	·	-1	15	-2	0	·
O=C(/C=C/Nc1ccc(F)cc1)c1ccc(Br)cc1	39	0.6	-2	13	-2	25	·
Cc1nnc(SCC(=O)NC2CC2)s1	·	·	-1	·	0	-9	·
NC(=O)Nc1ccc(C(=O)OCC(=O)N(Cc2ccccc2)C2CCS(=O)(=O)C2)cc1 (centres undefined)	-2	1	2	-3	0	14	0
Cc1ccc(NCc2ccccc2O)cc1	-2	1	-2	-3	-3	-3	-7
O=C(Nc1ccccn1)c1sc2cccc(F)c2c1Cl	81*	0.2	-1	81*	-6	81*	83*
CCC(=O)Oc1cccc(C(=O)Nc2cccc(NC(=O)c3ccco3)c2)c1	·	·	0	·	0	4	·
O=C(Nc1ccc2nsnc2c1)c1ccc2c(c1)OCO2	70*	0.3	-1	50	-4	48	52*
COc1ccc2c(CN(C)Cc3ccccc3)cc(=O)oc2c1	·	·	2	·	·	-2	·
c1ccc(CNc2nc(NCc3ccccc3)c3ccccc3n2)cc1	·	·	-1	20	-3	53*	·
COc1ccc(/C=C/c2cc(C(=O)O)c3ccccc3n2)cc1	·	·	-1	96*	-6	94*	96*
COc1ccc(C(=O)/C(=C/N(C)C)S(=O)(=O)c2ccccc2)cc1	1	1	1	-17	-2	33	-44
O=C(O)CCCNS(=O)(=O)c1ccc(F)cc1	-4	1	0	12	-4	-19	·
SMILES	FLuc inh counter	FLuc act counter	iPSC survival up	PPC-1+TRAIL kill	beta cell repl	TRAIL sens C8	PPC1 cytotox
COc1ccc(CNC(=O)C(c2ccncc2)N(C(=O)Cc2cccs2)c2ccccc2)cc1 (centres undefined)	-6	1.1	0	11	·	-2	·
CCOC(=O)C1=C(CSc2nc(-c3ccncc3)ccc2C#N)OC(N)=C(C#N)C1c1ccc(OC)cc1 (centres undefined)	-6	1.1	0	-12	-4	-1	-22
COCCn1c(C)cc(C(=O)COC(=O)c2n[nH]c3ccccc23)c1C	94*	0.1	-4	82*	-6	88*	84*
Cc1csc(NC(=O)CCS(=O)(=O)c2ccc(Br)cc2)n1	-5	1.1	8	7	1	16	12
CCOC(=O)c1c(NC(=O)C(=O)N/N=C/c2ccccc2O)sc2c1CCCCC2	0	1	4	13	0	5	·
CCOc1ccc2nc(-c3ccccc3)[nH]c2c1	84*	0.2	-4	48	-6	69*	56*
Nc1nc(SCC(=O)c2c(N)n(C3CC3)c(=O)[nH]c2=O)n[nH]1	·	·	0	·	5	2	·
CCOC(=O)C1(C)/C(=N/Nc2ccccc2)C(=O)C(=O)N1c1ccccc1 (centres undefined)	-6	1.1	2	-9	-4	2	-1
O=C(N/N=C/c1ccc(C(F)(F)F)cc1)c1ccc(O)cc1	53*	0.5	-1	26	-3	23	·
CCCC(C)NC(=O)c1nc(-c2ccccc2)n(-c2ccccc2)n1 (centres undefined)	-11	1.1	1	-8	-2	17	4
COCCN1C(=O)c2ccc(C(=O)NCc3cccnc3)cc2C1=O	-3	1	-1	-1	-2	4	12
O=C(Nc1ccc2c(c1)OCCO2)c1ccccc1F	76*	0.2	-2	28	-3	48	33
Oc1c(N=Nc2ccccn2)ccc2ccccc12	91*	0.1	-4	82*	-6	74*	80*
N#C/C(=C\c1ccc(N2CCOCC2)o1)C(=O)NCCc1ccccc1	1	1	5	-2	3	-4	·
CC(=NNC(=S)N1CC2CCC(CC2)C1)c1ccncn1	·	·	-2	·	·	19	·
CCS/C(N)=N/N=C/c1cc(C)ccc1O	90*	0.1	-6	62*	-4	72*	64*
O=C(NC1CCCCCCC1)C1c2ccccc2C(=O)N1Cc1ccco1 (centres undefined)	-6	1.1	-2	-15	4	-28	·
O=[N+]([O-])c1cccc(-c2nnc(-c3ccc4c(c3)OCO4)o2)c1	21	0.8	-1	15	-2	18	·
CCN(CC)c1ccc(C(=O)Nc2cccc(F)c2)cc1	42	0.6	-4	16	0	42	16
Cc1cc(C(=O)NNC(=O)CCN2CCN(c3ccccc3)CC2)c2ccccc2n1	-2	1	0	3	-1	22	·
Cc1ccc(Nc2nc(N)nc(CCl)n2)c(C)c1	·	·	-1	92*	-3	96*	92*
COc1ccc(-n2ncc3c2CC(C)(C)CC3NC(=O)c2ccc(OC)o2)cc1 (centres undefined)	·	·	-1	·	-1	6	·
